The target in series [1] is T1, 3-hydroxy-3-methylglutaryl-coenzyme A reductase (Rattus norvegicus, UniProt P51639).
T1 sequence (P51639 whole entry): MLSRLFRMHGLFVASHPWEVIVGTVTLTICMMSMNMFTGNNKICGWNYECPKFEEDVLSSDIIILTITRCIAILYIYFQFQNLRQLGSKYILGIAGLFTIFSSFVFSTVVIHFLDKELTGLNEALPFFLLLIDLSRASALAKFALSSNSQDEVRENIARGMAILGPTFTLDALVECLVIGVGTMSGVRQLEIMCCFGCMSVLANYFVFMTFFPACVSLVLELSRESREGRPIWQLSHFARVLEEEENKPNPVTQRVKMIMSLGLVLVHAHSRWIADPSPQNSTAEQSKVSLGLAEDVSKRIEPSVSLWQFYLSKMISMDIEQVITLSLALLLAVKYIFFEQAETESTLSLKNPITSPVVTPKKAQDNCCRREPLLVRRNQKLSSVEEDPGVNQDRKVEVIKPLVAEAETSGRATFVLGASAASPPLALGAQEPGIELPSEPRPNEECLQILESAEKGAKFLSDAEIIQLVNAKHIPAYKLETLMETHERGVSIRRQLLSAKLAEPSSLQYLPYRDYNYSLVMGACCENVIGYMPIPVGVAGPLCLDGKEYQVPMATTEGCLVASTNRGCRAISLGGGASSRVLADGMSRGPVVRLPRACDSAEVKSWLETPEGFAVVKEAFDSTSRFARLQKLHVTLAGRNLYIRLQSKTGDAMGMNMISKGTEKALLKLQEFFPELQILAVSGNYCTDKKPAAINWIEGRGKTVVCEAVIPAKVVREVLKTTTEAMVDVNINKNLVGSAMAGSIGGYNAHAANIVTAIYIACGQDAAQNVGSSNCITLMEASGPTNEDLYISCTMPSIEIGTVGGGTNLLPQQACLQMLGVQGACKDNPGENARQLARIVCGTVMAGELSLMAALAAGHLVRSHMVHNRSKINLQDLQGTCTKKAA
In words: Inhibitory activity against washed rat liver microsomal HMG-CoA reductase (HMGR). An outline of the steps:
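Male Wistar rats (100–120 g) on reversed light cycle, killed at 0800 h; washed liver microsomes (10000g then 105000g spins, 4 °C) in buffer A (50 mM K phosphate pH 7.4, 250 mM NaCl, 10 mM EDTA, 1 mM DTT). Enzyme+inhibitor preincubated 10 min 37 °C; NADPH-regenerating system plus [3-14C]HMG-CoA added; HCl stop, lactonization, anion-exchange isolation of [14C]mevalonate, scintillation. Five concentrations, duplicate, ≥2 occasions; pravastatin reference.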
(Liver microsomes are vesicles of endoplasmic reticulum, rich in cytochrome P450 enzymes.)

The nature of series [2]: Partition coefficient (logD7.4). The settings on record: octanol/water, pH 7.4. In kind it is physicochemical. An outline of the steps: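 log D by HPLC in n-octanol–water: compound dissolved in pH 7.4 aqueous borax-phosphate buffer saturated with n-octanol, eluted through a column of n-octanol physically bonded to fractionated hyflosuperpel.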
Series [3] concerns HepG2. In words: Tested for ability to inhibit the incorporation of [14C]- acetate in to cholesterol in HepG2 cells. In kind it is functional, cell-based. The settings on record: Homo sapiens. An outline of the steps: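 HepG2 cells in MEM + 10% fetal calf serum to 80% confluency, switched to serum-free MEM; inhibitor and sodium [14C]acetate added together, 3 h. Saponified, petroleum ether extract; [14C]cholesterol separated by reverse-phase HPLC and measured by radioactivity flow monitor. At least five concentrations, triplicate, run twice; lovastatin standard.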

Bounds are passed on as bounds.

By IC50 is commonly meant the point on the concentration scale where inhibition reaches its midpoint. Read a high IC50 as lower potency. Regarding `CC(C)c1nc(-c2ccc(F)cc2)c(-c2ccc(F)cc2)n1/C=C/[C@H](O)C[C@H](O)CC(=O)O`, the midpoint of inhibition in series [1], the IC50, lay at 700 nM.
Still for that read-out and setting: for `CC(C)c1nc(-c2ccc(F)cc2)c(-c2ccc(F)cc2)n1/C=C/[C@H](O)C[C@@H](O)CC(=O)O` the value was 2000 nM; for `Cc1cccc(-c2nc(C(F)(F)F)n(CC[C@@H](O)C[C@@H](O)CC(=O)O)c2-c2ccc(F)cc2)c1`, 29 nM.
The same measure, in the same setting: for `COc1ccc(-c2nc(C(F)(F)F)n(CC[C@@H](O)C[C@@H](O)CC(=O)O)c2-c2ccc(F)cc2)cc1` the value was 68 nM; for `O=C(O)C[C@H](O)C[C@H](O)CCn1c(C(F)(F)F)nc(-c2ccc(F)cc2)c1-c1ccc(F)cc1`, 38 nM.
In general, logD refers to the decadic logarithm of the distribution of all forms, ionised or not, between an organic phase and buffer at a given pH. Higher therefore signals higher lipophilicity. As to `CC(C)c1nc(-c2ccc(F)cc2)c(-c2ccc(F)cc2)n1/C=C/[C@@H](O)C[C@@H](O)CC(=O)O` [listing 1 of 2 here], the logD in series [2] is 0.72. Besides, the IC50 in series [1] came out at 2 nM; in series [3], 5.3 nM.
On to `COc1ccc(-c2c(-c3ccc(F)cc3)nc(C(F)(F)F)n2CC[C@@H](O)C[C@@H](O)CC(=O)O)cc1`, for which the IC50 in series [1] was 418 nM.
As for `O=C(O)C[C@H](O)C[C@H](O)CCn1c(C(F)(F)F)nc(-c2ccc(F)cc2)c1-c1cccs1`, the half-inhibitory concentration (IC50) in series [1] is 215 nM.
Same read-out and setting: then `O=C(O)C[C@H](O)C[C@H](O)CCn1c(C(F)(F)F)nc(-c2ccccc2)c1-c1ccc(F)cc1`, with 31 nM; and `Cc1cc(C)cc(-c2c(-c3ccc(F)cc3)nc(C(F)(F)F)n2CC[C@@H](O)C[C@@H](O)CC(=O)O)c1`, with 38 nM.
On the same count and under the same terms, then `CC(C)c1nc(-c2ccccc2)n(-c2ccc(F)cc2)c1/C=C/[C@@H](O)C[C@@H](O)CC(=O)O`, with 2.6 nM.
On the same count and under the same terms, then `Cc1cc(-c2c(-c3ccc(F)cc3)nc(C(C)C)n2/C=C/[C@@H](O)C[C@@H](O)CC(=O)O)cc(C)c1F`, with 30 nM.
`Cc1cc(F)ccc1-c1c(-c2ccc(F)cc2)nc(C(C)C)n1/C=C/[C@@H](O)C[C@@H](O)CC(=O)O` came in with a logD in series [2] of 0.86. Further, in series [1], the 50% inhibitory concentration (IC50) was found to be 4 nM.
For `CC(C)c1nc(-c2cccnc2)c(-c2ccc(F)cc2)n1/C=C/[C@@H](O)C[C@@H](O)CC(=O)O` the same measures were -0.43 and 1 nM.
Regarding `Cc1ccc(-c2c(-c3ccc(F)cc3)nc(C(F)(F)F)n2CC[C@@H](O)C[C@@H](O)CC(=O)O)cc1`, in series [1], the midpoint of inhibition, the IC50, lay at 750 nM.
Still for that read-out and setting: for `Cc1cc(C)cc(-c2c(-c3ccc(F)cc3)nc(C(C)C)n2/C=C/[C@@H](O)C[C@@H](O)CC(=O)O)c1` the value was 56 nM; for `CC(C)(C)c1nc(-c2ccc(F)cc2)c(-c2ccc(F)cc2)n1/C=C/[C@@H](O)C[C@@H](O)CC(=O)O`, 7 nM.
On the same count and under the same terms, for `CN(C)c1nc(-c2ccc(F)cc2)c(-c2ccc(F)cc2)n1/C=C/[C@@H](O)C[C@@H](O)CC(=O)O` the value was 9 nM.
Same read-out and setting: then `O=C(O)C[C@H](O)C[C@H](O)CCn1c(C(F)(F)F)nc(-c2ccc(F)cc2)c1-c1cccc(Cl)c1`, with 41 nM.
`Cc1ccc(-c2nc(C(F)(F)F)n(CC[C@@H](O)C[C@@H](O)CC(=O)O)c2-c2ccc(F)cc2)cc1`: 43 nM corresponded to half-maximal inhibition in series [1] (IC50).
On the same count and under the same terms, for `O=C(O)C[C@H](O)C[C@H](O)CCn1c(C(F)(F)F)nc(-c2ccc(F)cc2)c1-c1cccnc1` the value was greater than 1000 nM.
Still for that read-out and setting: for `Cc1cccc(-c2c(-c3ccc(F)cc3)nc(C(F)(F)F)n2CC[C@@H](O)C[C@@H](O)CC(=O)O)c1` the value was 74 nM; for `CCc1cc(-c2c(-c3ccc(F)cc3)nc(C(C)C)n2/C=C/[C@@H](O)C[C@@H](O)CC(=O)O)cc(CC)c1F`, 100 nM; for `O=C(O)C[C@H](O)C[C@H](O)CCn1c(C(F)(F)F)nc(-c2cccs2)c1-c1ccc(F)cc1`, 64 nM.
`CC(C)c1c(-c2ccc(F)cc2)nc(-c2ccc(F)cc2)n1/C=C/[C@@H](O)C[C@@H](O)CC(=O)O`: the logD in series [2] stood at 0.83. In addition, the IC50 in series [1] was determined as 1 nM.
As to `CC(C)c1nc(-c2ccc(F)cc2)c(-c2ccc(F)cc2)n1CC[C@@H](O)C[C@@H](O)CC(=O)O`, the IC50 in series [1] worked out at 316 nM.
In series [2], `CC(C)c1nc(-c2cccc(S(C)(=O)=O)c2)c(-c2ccc(F)cc2)n1/C=C/[C@@H](O)C[C@@H](O)CC(=O)O` showed a logD of -0.6. This molecule showed an IC50 in series [1] of 2 nM.
On to `O=C(O)C[C@H](O)C[C@H](O)CCn1c(C(F)(F)F)nc(-c2ccc(F)cc2)c1-c1ccccc1`, for which the IC50 in series [1] was 201 nM.
In turn, `COc1cccc(-c2c(-c3ccc(F)cc3)nc(C(F)(F)F)n2CC[C@@H](O)C[C@@H](O)CC(=O)O)c1` registered a half-inhibitory concentration (IC50) in series [1] of 135 nM.
In turn, `Cc1cc(-c2nc(C(C)C)n(/C=C/[C@@H](O)C[C@@H](O)CC(=O)O)c2-c2ccc(F)cc2)cc(C)c1Cl` came in with a logD in series [2] of 2.27. The IC50 in series [1] amounted to 2 nM; in series [3], 0.9 nM.
The molecule `Cc1cc(-c2nc(C(F)(F)F)n(CC[C@@H](O)C[C@@H](O)CC(=O)O)c2-c2ccc(F)cc2)cc(C)c1F` showed an IC50 in series [1] of 32 nM. This counts as double-digit nanomolar.
Same read-out and setting: for `O=C(O)C[C@H](O)C[C@H](O)CCn1c(C(F)(F)F)nc(-c2ccc(C(F)(F)F)cc2)c1-c1ccc(F)cc1` the value was 200 nM.
Same read-out and setting: then `O=C(O)C[C@H](O)C[C@H](O)CCn1c(C(F)(F)F)nc(-c2cccc(Cl)c2)c1-c1ccc(F)cc1`, with 17 nM; and `CC(C)c1nc(-c2ccc(F)cc2)c(-c2cccc(Cl)c2)n1/C=C/[C@@H](O)C[C@@H](O)CC(=O)O`, with 8 nM; and `CC(C)c1nc(-c2ccc(F)cc2)c(-c2cc(Cl)cc(Cl)c2)n1/C=C/[C@@H](O)C[C@@H](O)CC(=O)O`, with 22 nM.
In series [2], `O=C(O)C[C@H](O)C[C@H](O)/C=C/n1c(C(F)(F)F)nc(-c2ccc(F)cc2)c1-c1ccc(F)cc1` showed a logD of 0.73. Further, the IC50 in series [1] is 13 nM; in series [3] it was 15.8 nM.
Molecule `O=C(O)C[C@H](O)C[C@H](O)CCn1c(C(F)(F)F)nc(-c2ccc(F)cc2)c1-c1ccc(C(F)(F)F)cc1` had a half-maximal inhibitory concentration (IC50) in series [1] greater than 1000 nM.
Still for that read-out and setting: for `Cc1cc(C)cc(-c2nc(C(F)(F)F)n(CC[C@@H](O)C[C@@H](O)CC(=O)O)c2-c2ccc(F)cc2)c1` the value was 24 nM; for `Cc1cc(-c2c(-c3ccc(F)cc3)nc(C(F)(F)F)n2CC[C@@H](O)C[C@@H](O)CC(=O)O)cc(C)c1F`, 31 nM.
With `CC(C)c1nc(-c2ccc(F)cc2)c(-c2ccc(F)cc2)n1/C=C/[C@@H](O)C[C@@H](O)CC(=O)O` [listing 2 of 2 here], the half-maximal inhibitory concentration (IC50) in series [1] turned out to be 1 nM; in series [3], 2.5 nM.
The molecule `O=C(O)C[C@H](O)C[C@H](O)CCn1c(C(F)(F)F)nc(-c2cccnc2)c1-c1ccc(F)cc1` displayed an IC50 in series [1] of 66 nM.
`CNc1cccc(-c2nc(C(C)C)n(/C=C/[C@@H](O)C[C@@H](O)CC(=O)O)c2-c2ccc(F)cc2)c1`: the logD in series [2] is -0.05. In series [1], this molecule returned an IC50 of 3 nM.
Turning to `COc1cccc(-c2nc(C(F)(F)F)n(CC[C@@H](O)C[C@@H](O)CC(=O)O)c2-c2ccc(F)cc2)c1`, half-maximal inhibition in series [1] (IC50) required 20 nM.
Same read-out and setting: for `Cc1nc(-c2ccc(F)cc2)c(-c2ccc(F)cc2)n1/C=C/[C@@H](O)C[C@@H](O)CC(=O)O` the value was greater than 100 nM.

The values above are taken from ChEMBL document CHEMBL1126904, “Inhibitors of cholesterol biosynthesis. 1. 3,5-Dihydroxy-7-(N-imidazolyl)-6-heptenoates and -heptanoates, a novel series of HMG-CoA reductase inhibitors” (J Med Chem, 1993).
